Measured values of several laboratories.
Compare with care: the assays were run in different laboratories.
Target: Mitogen-activated protein kinase 13 (MAPK13, Homo sapiens, UniProt O15264)
Sequence (O15264 1-365, as in one of the studies): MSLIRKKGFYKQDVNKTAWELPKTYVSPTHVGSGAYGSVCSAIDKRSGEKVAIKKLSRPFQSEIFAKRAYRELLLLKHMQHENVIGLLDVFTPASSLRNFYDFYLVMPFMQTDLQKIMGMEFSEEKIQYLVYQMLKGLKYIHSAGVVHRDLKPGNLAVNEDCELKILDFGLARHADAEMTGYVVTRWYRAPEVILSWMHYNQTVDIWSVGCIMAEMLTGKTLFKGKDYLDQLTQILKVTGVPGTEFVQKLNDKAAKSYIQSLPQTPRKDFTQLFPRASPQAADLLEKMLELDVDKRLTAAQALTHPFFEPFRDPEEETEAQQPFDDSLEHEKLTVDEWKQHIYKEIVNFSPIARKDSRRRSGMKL

O=C(NCC1CCOCC1)c1n[nH]cc1NC(=O)c1c(F)cccc1F
remaining binding (binding; competition with immobilised ligand; 1 µM): 100%

Cc1cnn2ncc(-c3ccnc(N(C)C)n3)c2c1
remaining binding (binding; 1 µM): 100%

FC(F)(F)Oc1cccc(-c2cnc3ccc(-c4ccncc4)nn23)c1
remaining binding (cell-free assay; competition with immobilised ligand; 5 µM): 97%

c1cnn2ncc(-c3ccnc(N4CCC45COC5)n3)c2c1
remaining binding (binding; 1 µM): 78%

O=C(O)[C@H]1[C@H](Cn2nnc3ccccc3c2=O)CC[C@@H]1C(=O)c1ccc(OCCC2CCOCC2)cc1
remaining binding (cell-free assay; competition with immobilised ligand; 1 µM): 97%

COc1ccnn2ncc(-c3ccnc(N(C)C)n3)c12
remaining binding (binding; 1 µM): 100%

COc1cnc(Nc2cccc(S(N)(=O)=O)c2)nc1N1CCN(c2ccccc2)C(=O)C1
remaining binding (binding; competition with immobilised ligand; 1 µM): 95%

C[C@H]1CCN(c2nccc(-c3cnn4ncccc34)n2)C1
remaining binding (binding; 1 µM): 83%

CN1CCN(c2cnc3c(C4CCN(C(=O)c5ccc(OC(F)(F)F)cc5N)CC4)ncnc3c2)CC1
remaining binding (cell-free assay; competition with immobilised ligand; 1 µM): 100%

O=C(c1ccc(Nc2ncc(Cl)c(-c3cc4ccccc4s3)n2)cc1)N1CCC(N2CCCC2)CC1
remaining binding (binding; competition with immobilised ligand; 1 µM): 100%

Cc1cc(NC(=O)c2cccc(S(F)(F)(F)(F)F)c2)cc(-n2ccn3nc(-c4cccnc4)cc23)c1
remaining binding (cell-free assay; competition with immobilised ligand; 1 µM): 79.6%

CNC(=O)[C@@H]1CC[C@@H](n2c(-c3ccc4cnccc4c3)nc3ccc(C(=O)NCc4cccc(C(N)=O)c4)cc32)C1
remaining binding (binding; competition with immobilised ligand; 1 µM): 100%

NS(=O)(=O)c1cc(NC(=O)Cc2ccccc2)ccc1Oc1cccc(Cl)c1
remaining binding (cell-free assay; competition with immobilised ligand; 1 µM): 100%

CCN1CCN(Cc2ccc(C(=O)Nc3ccc(C)c(Oc4ccc5c(c4)CC(=O)N5)c3)cc2C(F)(F)F)CC1
remaining binding (binding; competition with immobilised ligand; 1 µM): 100%

CCS(=O)(=O)c1cc2cc(C[C@](O)(CC(C)(C)c3ccc(F)cc3C(N)=O)C(F)(F)F)[nH]c2cn1
remaining binding (cell-free assay; competition with immobilised ligand; 1 µM): 100%

Cc1cnc(Nc2ccc(C(=O)N3CCC(N4CCCC4)CC3)cc2)nc1-c1cc2ccccc2s1
remaining binding (binding; competition with immobilised ligand; 1 µM): 100%

N[C@@H]1CCN(c2nccc(-c3cnn4ncccc34)n2)C1
remaining binding (binding; 1 µM): 100%

C=CC(=O)N1CCC(C(=O)NCC(=O)N2CCN(c3nc(-c4cnc(N)nc4C(F)F)nc(N4CCOCC4)n3)CC2)CC1
remaining binding (binding; competition with immobilised ligand; 1 µM): 99%

CN(CCCC(F)(F)F)c1nccc(-c2cnn3ncccc23)n1
remaining binding (binding; 1 µM): 100%

O=C(NCCCN1CCOCC1)c1ccc(Nc2ncc(Cl)c(-c3ccc(Cl)s3)n2)cc1
remaining binding (binding; competition with immobilised ligand; 1 µM): 100%

NS(=O)(=O)c1cc(NC(=O)C2(c3ccccc3Cl)CC2)ccc1Oc1cccc(Cl)c1
remaining binding (cell-free assay; competition with immobilised ligand; 1 µM): 88%

C[C@@H](c1ccc(-n2cnc3c(N)ncnc32)cc1)N1CCc2nn(C)c(Cc3ccccc3)c2C1=O
remaining binding (binding; competition with immobilised ligand; 0.1 µM): 83%
